Assay results published in publication PMC12079426 (RSC Advances, 2025).
“And” between values parts separate entries of the source, which are not always exact repeats. Identical values can stand only once.

Key:
Assay type in all cases: in vivo
female Swiss albino mice [1] = test: Forced Swim Test; details: percentage decrease in duration of immobility compared to disease control
How it was run: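 Female Swiss albino mice (20–23 g) were dosed 30 min before testing: saline 10 mL/kg (control), fluoxetine 10 mg/kg (standard), or test compound 100 mg/kg. Two 10-min swim sessions ran 24 h apart (pre-test, then test). Water was at 23 ± 1 °C, deep enough that hind legs could not touch bottom, and changed after each trial. Immobility duration reported as mean ± SEM.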

female Swiss albino mice [2] = test: Tail Suspension Test; details: percentage decrease in duration of immobility compared to disease control
How it was run: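 Female Swiss albino mice (20–23 g) received standard or test compound 30 min before testing. Each mouse was hung by the tail from a hook in a three-sided chamber, 50 cm above the surface. Total immobility was recorded over a 10-min session and reported as mean ± SEM.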

female Swiss albino mice [3] = test: Acute oral toxicity study; details: individual mice; for Body weight Day 0: pre-administration fasting weight
How it was run: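 Female Swiss albino mice (20–23 g) kept at 22 ± 3 °C, 50–65% humidity, 12 h light/dark. OECD 423 stepwise design, three mice per step: 300 mg/kg, then 2000 mg/kg. Test compound was given in distilled water by oral intubation needle. Feed was withheld 3–4 h before and 2 h after dosing. Fasting weight was taken pre-dose, then on days 7 and 14.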

Cc1nn(-c2ccccc2)c(-n2nnc3ccccc32)c1/C=C/C(=O)c1ccc(-n2c3ccccc3c3ccccc32)cc1 [13c, (E)-3-(5-(1H-Benzo[d][1,2,3]triazol-1-yl)-3-methyl-1-phenyl-1H-pyrazol-4-yl)-1-(4-(9H-carbazol-9-yl)phenyl)prop-2-en-1-one]
DID (%) Forced swim test (female Swiss albino mice [1]): 35.63% | DID (%) Tail suspension test (female Swiss albino mice [2]): 34.67% | Body weight Day 7 (female Swiss albino mice [3]; Step I 300 mg kg^−1 oral): 26.5 g | Body weight Day 14 (female Swiss albino mice [3]; Step I 300 mg kg^−1 oral): 31 g and 30 g | Body weight Day 0 (female Swiss albino mice [3]; Step I 300 mg kg^−1 oral): 22.5 g and 23.5 g and 21.5 g | Body weight Day 7 (female Swiss albino mice [3]; Step II 2000 mg kg^−1 oral): 28 g and 28.5 g and 29.5 g | Body weight Day 14 (female Swiss albino mice [3]; Step II 2000 mg kg^−1 oral): 33.5 g and 34.5 g | Body weight Day 0 (female Swiss albino mice [3]; Step II 2000 mg kg^−1 oral): 22 g and 23.5 g

COc1c(/C=C/C(=O)c2ccc(-n3cccc3)cc2)c(C)nn1-c1ccccc1 [15d, (E)-1-(4-(1H-Pyrrol-1-yl)phenyl)-3-(5-methoxy-3-methyl-1-phenyl-1H-pyrazol-4-yl)prop-2-en-1-one]
DID (%) Forced swim test (female Swiss albino mice [1]): 22.53% | DID (%) Tail suspension test (female Swiss albino mice [2]): 16.24%

Cc1nn(-c2ccccc2)c(N2CCCCC2)c1/C=C/C(=O)c1ccc(-n2cccc2)cc1 [15a, (E)-1-(4-(1H-Pyrrol-1-yl)phenyl)-3-(3-methyl-1-phenyl-5-(piperidin-1-yl)-1H-pyrazol-4-yl)prop-2-en-1-one]
DID (%) Forced swim test (female Swiss albino mice [1]): 6.55% | DID (%) Tail suspension test (female Swiss albino mice [2]): 4.50%

Cc1nn(-c2ccccc2)c(N2CCOCC2)c1/C=C/C(=O)c1ccc(-n2cccc2)cc1 [15b, (E)-1-(4-(1H-Pyrrol-1-yl)phenyl)-3-(3-methyl-5-morpholino-1-phenyl-1H-pyrazol-4-yl)prop-2-en-1-one]
DID (%) Forced swim test (female Swiss albino mice [1]): 11.56% | DID (%) Tail suspension test (female Swiss albino mice [2]): 5.74%

CNCCC(Oc1ccc(C(F)(F)F)cc1)c1ccccc1 (stereo not shown) [Fluoxetine, reference compound]
DID (%) Forced swim test (female Swiss albino mice [1]): 56.17% | DID (%) Tail suspension test (female Swiss albino mice [2]): 59.67%

Cc1nn(-c2ccccc2)c(N2CCCCC2)c1/C=C/C(=O)c1ccc(-n2ccc3ccccc32)cc1 [14a, (E)-1-(4-(1H-Indol-1-yl)phenyl)-3-(3-methyl-1-phenyl-5-(piperidin-1-yl)-1H-pyrazol-4-yl)prop-2-en-1-one]
DID (%) Forced swim test (female Swiss albino mice [1]): 16.61% | DID (%) Tail suspension test (female Swiss albino mice [2]): 2.58%

Cc1nn(-c2ccccc2)c(-n2nnc3ccccc32)c1/C=C/C(=O)c1ccc(-n2cccc2)cc1 [15c, (E)-3-(5-(1H-Benzo[d][1,2,3]triazol-1-yl)-3-methyl-1-phenyl-1H-pyrazol-4-yl)-1-(4-(1H-pyrrol-1-yl)phenyl)prop-2-en-1-one]
DID (%) Forced swim test (female Swiss albino mice [1]): 22.99% | DID (%) Tail suspension test (female Swiss albino mice [2]): 14.60%

COc1c(/C=C/C(=O)c2ccc(-n3ccc4ccccc43)cc2)c(C)nn1-c1ccccc1 [14d, (E)-1-(4-(1H-Indol-1-yl)phenyl)-3-(5-methoxy-3-methyl-1-phenyl-1H-pyrazol-4-yl)prop-2-en-1-one]
DID (%) Forced swim test (female Swiss albino mice [1]): 13.62% | DID (%) Tail suspension test (female Swiss albino mice [2]): 5.57%

Cc1nn(-c2ccccc2)c(-n2nnc3ccccc32)c1/C=C/C(=O)c1ccc(-n2ccc3ccccc32)cc1 [14c, (E)-3-(5-(1H-Benzo[d][1,2,3]triazol-1-yl)-3-methyl-1-phenyl-1H-pyrazol-4-yl)-1-(4-(1H-indol-1-yl)phenyl)prop-2-en-1-one]
DID (%) Forced swim test (female Swiss albino mice [1]): 17.90% | DID (%) Tail suspension test (female Swiss albino mice [2]): 9.60%

Cc1nn(-c2ccccc2)c(N2CCOCC2)c1/C=C/C(=O)c1ccc(-n2c3ccccc3c3ccccc32)cc1 [13b, (E)-1-(4-(9H-Carbazol-9-yl)phenyl)-3-(3-methyl-5-morpholino-1-phenyl-1H-pyrazol-4-yl)prop-2-en-1-one]
DID (%) Forced swim test (female Swiss albino mice [1]): 23.47% | DID (%) Tail suspension test (female Swiss albino mice [2]): 11.30% | Body weight Day 7 (female Swiss albino mice [3]; Step I 300 mg kg^−1 oral): 26.5 g and 29 g and 29.5 g | Body weight Day 14 (female Swiss albino mice [3]; Step I 300 mg kg^−1 oral): 32.5 g and 36 g and 34.5 g | Body weight Day 0 (female Swiss albino mice [3]; Step I 300 mg kg^−1 oral): 23.5 g and 24 g | Body weight Day 7 (female Swiss albino mice [3]; Step II 2000 mg kg^−1 oral): 27.5 g and 30.5 g and 27 g | Body weight Day 14 (female Swiss albino mice [3]; Step II 2000 mg kg^−1 oral): 32 g and 34.5 g | Body weight Day 0 (female Swiss albino mice [3]; Step II 2000 mg kg^−1 oral): 23 g and 24.5 g and 21.5 g

COc1c(/C=C/C(=O)c2ccc(-n3c4ccccc4c4ccccc43)cc2)c(C)nn1-c1ccccc1 [13d, (E)-1-(4-(9H-Carbazol-9-yl)phenyl)-3-(5-methoxy-3-methyl-1-phenyl-1H-pyrazol-4-yl)prop-2-en-1-one]
DID (%) Tail suspension test (female Swiss albino mice [2]): 8.55%

Cc1nn(-c2ccccc2)c(N2CCCCC2)c1/C=C/C(=O)c1ccc(-n2c3ccccc3c3ccccc32)cc1 [13a, (E)-1-(4-(9H-Carbazol-9-yl)phenyl)-3-(3-methyl-1-phenyl-5-(piperidin-1-yl)-1H-pyrazol-4-yl)prop-2-en-1-one]
DID (%) Forced swim test (female Swiss albino mice [1]): 24.92% | DID (%) Tail suspension test (female Swiss albino mice [2]): 5.74% | Body weight Day 7 (female Swiss albino mice [3]; Step I 300 mg kg^−1 oral): 28 g and 26.5 g and 29 g | Body weight Day 14 (female Swiss albino mice [3]; Step I 300 mg kg^−1 oral): 32 g and 33 g and 34.5 g | Body weight Day 0 (female Swiss albino mice [3]; Step I 300 mg kg^−1 oral): 22.5 g and 21.5 g and 25 g | Body weight Day 7 (female Swiss albino mice [3]; Step II 2000 mg kg^−1 oral): 29.5 g and 29 g and 30 g | Body weight Day 14 (female Swiss albino mice [3]; Step II 2000 mg kg^−1 oral): 33 g and 32.5 g and 35 g | Body weight Day 0 (female Swiss albino mice [3]; Step II 2000 mg kg^−1 oral): 24 g and 23.5 g

Cc1nn(-c2ccccc2)c(N2CCOCC2)c1/C=C/C(=O)c1ccc(-n2ccc3ccccc32)cc1 [14b, (E)-1-(4-(1H-Indol-1-yl)phenyl)-3-(3-methyl-5-morpholino-1-phenyl-1H-pyrazol-4-yl)prop-2-en-1-one]
DID (%) Forced swim test (female Swiss albino mice [1]): 2.22% | DID (%) Tail suspension test (female Swiss albino mice [2]): 1.92%
